In article PMC10731006 (Heliyon, 2023):
≈ marks a conversion by molar mass, not a printed value. Entries after “also recorded” stand apart in the source; their conditions may differ.

What was measured:
[1] = test system: Bacillus cereus (ATCC 11778); assay: Agar diffusion test, B. cereus; format: cell-based; settings: ATCC11778, read-out: Zone of inhibition BC
[2] = test system: Bacillus cereus (ATCC 11778); assay: Micro-broth dilution assay; format: cell-based; settings: ATCC11778, read-out: MIC BC
[3] = test system: human dermal fibroblast (HDF, human dermal cell line); assay: MTT cytotoxicity assay, normal cells; format: cell-based; settings: Homo sapiens, Fibroblast, 96 h, read-out: IC50 HDF
Method in brief: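 Human dermal fibroblasts were maintained in DMEM with 10% FCS, 2 mM L-glutamine and 1% penicillin-streptomycin (37 °C, 5% CO2). They were seeded at 1 × 10^4 cells/ml, allowed to adhere overnight, then treated 96 h with serially diluted test compound (six final levels, 1–600) beside DMSO-matched vehicle and cisplatin controls. Then MTT 5 mg/ml was added for 4 h, formazan taken up in DMSO, and absorbance read at 540 nm, in triplicate. IC50 was fitted.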

[4] = test system: Staphylococcus aureus (ATCC 10145); assay: Micro-broth dilution assay; format: cell-based; settings: ATCC10145, read-out: MIC SA
[5] = test system: cancer cell lines (U87, MCF-7 and A549) compared to normal cells (HDF); assay: MTT cytotoxicity, cancer cell lines compared to normal cells; format: cell-based, human; settings: 96 h treatment
Method in brief: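 A549 and MCF7 grown in RPMI 1640, HDF and U87 in DMEM, each with 10% FCS, 2 mM L-glutamine, 1% pen-strep, 37 °C, 5% CO2. Cells at 1 × 10^4 cells/ml were adhered overnight, then exposed 96 h to test compound (final 1–600 […] in medium). Controls were blank, untreated, DMSO-matched and cisplatin (1–100 μM/mL). MTT 5 mg/ml for 4 h; DMSO-solubilised formazan read at 540 nm, triplicate. IC50 from curve fitting; selectivity index = HDF IC50 / cancer-line IC50.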

[6] = test system: Escherichia coli (ATCC 25922); assay: Micro-broth dilution assay; format: cell-based; settings: ATCC25922, read-out: MIC EC
[7] = test system: glioblastoma (U-87 MG) cells; assay: MTT cytotoxicity assay, U-87 MG; format: cell-based, human; settings: for IC50: Homo sapiens, U-87 MG, 96 h, read-out: IC50 U87; for SI U87 (selectivity index): IC50 in HDF / IC50 in U87, 96 h
Method in brief: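 U-87 MG cells were cultured in DMEM with 10% FCS, 2 mM L-glutamine and 1% penicillin-streptomycin at 37 °C, 5% CO2. Seeding was 1 × 10^4 cells/ml; after overnight adherence, test compound diluted in medium (six final levels, 1–600) was applied for 96 h alongside DMSO-matched and cisplatin controls. Read-out: MTT 5 mg/ml for 4 h, DMSO solubilisation, A540, in triplicate, IC50 fitted. SI = IC50 in HDF / IC50 in U87.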

B. subtilis (ATCC 6633) [8] = assay: Agar diffusion test, B. subtilis; format: cell-based; settings: Bacillus subtilis, ATCC6633, read-out: Zone of inhibition BS
[9] = test system: Gram-positive and Gram-negative bacterial test strains; assay: Antibacterial activity, whole panel of test strains; format: cell-based
Method in brief: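 Disc diffusion followed CLSI (2012). Test compound at 10, 50 and 100 μg/disc was loaded on 6-mm blank filter discs laid on Mueller Hinton agar seeded at 10^6 cells/ml. Strains were S. aureus ATCC 10145, B. cereus ATCC 11778, B. subtilis ATCC 6633, P. aeruginosa ATCC 13048 and E. coli ATCC 25922. Inhibition zones were recorded.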

[10] = test system: non-small cell lung cancer (A549) cells; assay: MTT cytotoxicity assay, A549; format: cell-based, human; settings: for IC50: Homo sapiens, A549, 96 h, read-out: IC50 A549; for SI A549 (selectivity index): IC50 in HDF / IC50 in A549, 96 h
Method in brief: (§1)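 Cells were grown in RPMI 1640 with 10% FCS, 2 mM L-glutamine and 1% penicillin-streptomycin at 37 °C under 5% CO2. They were seeded at 1 × 10^4 cells/ml, left overnight to adhere, and exposed 96 h to test compound diluted in medium (six final levels, 1–600), with DMSO-matched and cisplatin controls. MTT at 5 mg/ml was added for 4 h, formazan dissolved in DMSO, and A540 read, in triplicate. IC50 was fitted from the data. SI = IC50 in HDF / IC50 in this line.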

[11] = test system: Pseudomonas aeruginosa (ATCC 13048); assay: Micro-broth dilution assay; format: cell-based; settings: ATCC13048, read-out: MIC PA
[12] = ABTS radical scavenging assay
[13] = test system: breast cancer (MCF7) cells; assay: MTT cytotoxicity assay, MCF7; format: cell-based, human; settings: for IC50: Homo sapiens, MCF7, 96 h, read-out: IC50 MCF-7; for SI MCF-7 (selectivity index): IC50 in HDF / IC50 in MCF-7, 96 h
Method in brief: as §1

[14] = DPPH radical scavenging assay
B. subtilis (ATCC 6633) [15] = assay: Micro-broth dilution assay; format: cell-based; settings: Bacillus subtilis, ATCC6633, read-out: MIC BS
[16] = test system: Pseudomonas aeruginosa (ATCC 13048); assay: Agar diffusion test, P. aeruginosa; format: cell-based; settings: ATCC13048, read-out: Zone of inhibition PA
[17] = test system: Escherichia coli (ATCC 25922); assay: Agar diffusion test, E. coli; format: cell-based; settings: ATCC25922, read-out: Zone of inhibition EC
[18] = test system: Staphylococcus aureus (ATCC 10145); assay: Agar diffusion test, S. aureus; format: cell-based; settings: ATCC10145, read-out: Zone of inhibition SA

MIC [2]	MIC [4]	MIC [6]	MIC [11]	IC50 ± SD, ABTS [12]	IC50 ± SD, DPPH [14]	Structure (SMILES)	IC50 [3]	cytotoxic / anti-proliferative activity in words [5]	IC50 [7]	SI U87 (selectivity index) [7]	IC50 [10]	SI A549 (selectivity index) [10]	% inhibition ±SD, ABTS ([12]; 5 μg/ml)	% inhibition ±SD, ABTS ([12]; 10 μg/ml)	% inhibition ±SD, ABTS ([12]; 25 μg/ml)	% inhibition ±SD, ABTS ([12]; 50 μg/ml)	% inhibition ±SD, ABTS ([12]; 100 μg/ml)	IC50 [13]	SI MCF-7 (selectivity index) [13]	% inhibition ±SD, DPPH ([14]; 10 μg/ml)	other results
500 µg/mL (≈ 889 µM)	> 500 µg/mL	> 500 µg/mL	> 500 µg/mL	17.8 ± 1.1 µg/mL (≈ 31.6 µM)	32.6 ± 2.9 µg/mL (≈ 57.9 µM)	COC(=O)c1cn(C2CC2)c2cc(N3CCN(C(=O)c4c(C)nnn4Cc4ccc(F)cc4)CC3)c(F)cc2c1=O [Compound 6a, methyl 7-(4-(1-(4-fluorobenzyl)-4-methyl-1H-1,2,3-triazole-5-carbonyl)piperazin-1-yl)-1-cyclopropyl-6-fluoro-4-oxo-1,4-dihydroquinoline-3-carboxylate]	504 ± 19.9 µM	remarkable anti-proliferative activity against all three cell-lines; also recorded: significant cytotoxic activity against all cancer cell lines	34.6 ± 7.8 µM	14.6	139 ± 9.3 µM	3.6	22.7 ± 0.2%	48.7 ± 0.5%	53.5 ± 0.3%	71.1 ± 1.0%	75.5 ± 0.5%	112 ± 10.1 µM	4.5	40.2 ± 0.4%	zone of inhibition at 100 µg/disc [1]: 12.7 ± 0.6 mm; zone of inhibition at 300 µg/disc [1]: 14.6 ± 0.3 mm; zone of inhibition at 500 µg/disc [1]: 15.3 ± 0.3 mm; zone of inhibition at 100 µg/disc (B. subtilis (ATCC 6633) [8]): 11.3 ± 1.2 mm; zone of inhibition at 300 µg/disc (B. subtilis (ATCC 6633) [8]): 13.1 ± 0.6 mm; zone of inhibition at 500 µg/disc (B. subtilis (ATCC 6633) [8]): 14.6 ± 0.7 mm; antibacterial activity in words [9]: bioactivity against Gram-positive bacterial test strains; % inhibition ±SD, DPPH ([14]; 5 μg/ml): 27.04 ± 0.2%; % inhibition ±SD, DPPH ([14]; 25 μg/ml): 47.2 ± 1.0%; % inhibition ±SD, DPPH ([14]; 50 μg/ml): 53.2 ± 0.9%; % inhibition ±SD, DPPH ([14]; 100 μg/ml): 63.3 ± 0.8%; MIC (B. subtilis (ATCC 6633) [15]): 500 µg/mL (≈ 889 µM)
> 500 µg/mL	> 500 µg/mL	500 µg/mL (≈ 889 µM)	500 µg/mL (≈ 889 µM)	35.3 ± 1.6 µg/mL (≈ 62.7 µM)	32.4 ± 1.1 µg/mL (≈ 57.6 µM)	COC(=O)c1cn(C2CC2)c2cc(N3CCN(C(=O)c4c(C)nnn4Cc4cccc(F)c4)CC3)c(F)cc2c1=O [Compound 6b, methyl 7-(4-(1-(3-fluorobenzyl)-4-methyl-1H-1,2,3-triazole-5-carbonyl)piperazin-1-yl)-1-cyclopropyl-6-fluoro-4-oxo-1,4-dihydroquinoline-3-carboxylate]	171 ± 8.1 µM	remarkable anti-proliferative activity against all three cell-lines; also recorded: significant cytotoxic activity against all cancer cell lines	1.2 ± 0.8 µM	142.3	29.4 ± 6.2 µM	5.8	11.8 ± 0.5%	28.3 ± 0.4%	43.4 ± 0.3%	53.9 ± 0.8%	72.9 ± 0.5%	10.6 ± 2.3 µM	16.1	18.9 ± 0.3%	zone of inhibition at 100 µg/disc [16]: 12.3 ± 0.7 mm; zone of inhibition at 300 µg/disc [16]: 13.6 ± 0.6 mm; zone of inhibition at 500 µg/disc [16]: 15.3 ± 0.3 mm; antibacterial activity in words [9]: activity against Gram-negative ones without inhibiting the Gram-positive test strains; zone of inhibition at 100 µg/disc [17]: 10.6 ± 1.2 mm; zone of inhibition at 300 µg/disc [17]: 13.3 ± 1.5 mm; zone of inhibition at 500 µg/disc [17]: 14.7 ± 0.6 mm; % inhibition ±SD, DPPH ([14]; 25 μg/ml): 40.6 ± 0.9%; % inhibition ±SD, DPPH ([14]; 50 μg/ml): 58.5 ± 0.6%; % inhibition ±SD, DPPH ([14]; 100 μg/ml): 84.1 ± 0.2%; MIC (B. subtilis (ATCC 6633) [15]): > 500 µg/mL
500 µg/mL (≈ 885 µM)	> 500 µg/mL	> 500 µg/mL	500 µg/mL (≈ 885 µM)	35.1 ± 2.0 µg/mL (≈ 62.1 µM)	43.1 ± 1.8 µg/mL (≈ 76.3 µM)	COC(=O)c1cn(C2CC2)c2cc(N3CCN(C(=O)c4c(C)nnn4-c4ccc(Cl)cc4)CC3)c(F)cc2c1=O [Compound 6c, methyl 7-(4-(1-(4-chlorophenyl)-4-methyl-1H-1,2,3-triazole-5-carbonyl)piperazin-1-yl)-1-cyclopropyl-6-fluoro-4-oxo-1,4-dihydroquinoline-3-carboxylate]	294 ± 11.4 µM	significant cytotoxic activity against only U-87 and MCF-7 cancer cell lines	12.3 ± 5.5 µM	23.9	239 ± 7.9 µM	1.2	14.8 ± 0.6%	33.3 ± 0.8%	42.7 ± 0.4%	59.8 ± 0.3%	65.7 ± 0.1%	61.6 ± 11.1 µM	4.8	24.6 ± 1.8%	zone of inhibition at 100 µg/disc [1]: 12.7 ± 0.6 mm; zone of inhibition at 300 µg/disc [1]: 13.7 ± 1.1 mm; zone of inhibition at 500 µg/disc [1]: 15.3 ± 0.7 mm; zone of inhibition at 100 µg/disc [16]: 12.3 ± 0.6 mm; zone of inhibition at 300 µg/disc [16]: 14.6 ± 0.6 mm; zone of inhibition at 500 µg/disc [16]: 16.3 ± 0.6 mm; inhibition zones, range over susceptible strains ([9]; agar diffusion): 13 to 16 mm; zone of inhibition at 100 µg/disc [17]: 11.3 ± 0.7 mm; zone of inhibition at 300 µg/disc [17]: 13.6 ± 1.2 mm; zone of inhibition at 500 µg/disc [17]: 14.6 ± 0.3 mm; zone of inhibition at 100 µg/disc [18]: 10.6 ± 1.2 mm; zone of inhibition at 300 µg/disc [18]: 12.3 ± 0.6 mm; zone of inhibition at 500 µg/disc [18]: 13.3 ± 0.3 mm; % inhibition ±SD, DPPH ([14]; 25 μg/ml): 31.7 ± 0.3%; % inhibition ±SD, DPPH ([14]; 50 μg/ml): 52.2 ± 0.2%; % inhibition ±SD, DPPH ([14]; 100 μg/ml): 71.4 ± 0.7%; MIC (B. subtilis (ATCC 6633) [15]): > 500 µg/mL
